ChEMBL document CHEMBL1125010, “Relaxant activity of 4-amido-3,4-dihydro-2H-1-benzopyran-3-ols and 4-amido-2H-1-benzopyrans on guinea pig isolated trachealis” (J Med Chem, 1990)

Columns and labels:
Cavia porcellus [1] = species: Cavia porcellus; test: Inhibition of spontaneous tone in Guinea pig tracheal spiral strips.; assay type: functional, Trachea
How it was run: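 Guinea pig isolated trachealis, spontaneous tone. Relaxation is compared with the response to isoprenaline. IC50 is the concentration giving 50% of the isoprenaline response, read from the dose-response curve. Reported as the geometric mean, generally of four or more determinations.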

Cavia porcellus [2] = species: Cavia porcellus; test: Intrinsic activity measured on Guinea pig tracheal spiral strips.; assay type: functional, Trachea
How it was run: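 Guinea pig isolated trachealis relaxation. Intrinsic activity is the compound's maximum relaxant response divided by the maximum produced by isoprenaline. Reported as an arithmetic mean.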

SMILES | IC50 (Cavia porcellus [1]; Cavia porcellus, Trachea) | IC50 (Cavia porcellus [1]) | Intrinsic activity (Cavia porcellus [2])
CC1(C)C=C(N2CCCCC2=O)c2ccc(C#N)cc2O1 | 3960 nM | – | 0.86
CC1(C)C=C(N2CCCCC2=O)c2cnccc2O1 | 2200 nM | – | 0.92
Cn1c(=O)c2[nH]cnc2n(C)c1=O.Cn1c(=O)c2[nH]cnc2n(C)c1=O.NCCN [AMINOPHYLLINE] | 20100 nM | – | 0.54
CC1(C)C=C(N2CCCCC2=O)c2cc(C#N)ccc2O1 | 1100 nM | – | 0.9
CC(C)(C)NCC(O)c1ccc(O)c(CO)c1 (centres undefined) [ALBUTEROL] | 18 nM | – | 0.98
CC1(C)C=C(N2CCCC2=O)c2cc(C#N)ccc2O1 | 1570 nM | – | 0.91
CC1(C)C=C(n2ccccc2=O)c2cnccc2O1 | 2100 nM | – | 0.93
CC1(C)C=C(n2ccccc2=O)c2cc(C(F)(F)F)ccc2O1 | 56 nM | – | 0.97
CC1(C)Oc2ccncc2[C@@H](n2ccccc2=O)[C@@H]1O | 5100 nM | – | 0.81
CC1(C)Oc2ccc(C(F)(F)F)cc2[C@@H](n2ccccc2=O)[C@@H]1O | 540 nM | – | 0.96
CC1(C)Oc2cc(C(F)(F)F)ccc2[C@@H](N2CCCCC2=O)[C@@H]1O (stereo in doubt; (+)24) | – | 360 nM | 0.89
CC1(C)C=C(N2CCCCC2=O)c2c(cccc2C(F)(F)F)O1 | > 20000 nM | – | 0.11
CC1(C)C=C(N2CCCC2=O)c2ccc(C(F)(F)F)cc2O1 | 5100 nM | – | 0.97
CC1(C)Oc2cc(C(F)(F)F)ccc2[C@@H](N2CCCCC2=O)[C@@H]1O (stereo in doubt; (-)24) | – | 12600 nM | 0.69
CC1(C)C=C(n2ccccc2=O)c2c[n+]([O-])ccc2O1 | > 20000 nM | – | 0.01
CC1(C)C=C(N2CCCCC2=O)c2ccc(C(F)(F)F)cc2O1 | 2970 nM | – | 0.97
CC1(C)Oc2cccc(C(F)(F)F)c2[C@@H](N2CCCCC2=O)[C@@H]1O | > 20000 nM | – | 0.13
CC1(C)Oc2ccc(C#N)cc2[C@@H](n2ccccc2=O)[C@@H]1O [EMAKALIM] | 760 nM | – | 0.96
COC(=O)C1=C(C)NC(C)=C(C(=O)OC)C1c1ccccc1[N+](=O)[O-] [NIFEDIPINE] | > 20000 nM | – | 0.49
CC1(C)C=C(n2ccccc2=O)c2cc(C#N)ccc2O1 [BIMAKALIM] | 89 nM | – | 0.93
CC(N/C(=N\C#N)Nc1ccncc1)C(C)(C)C (centres undefined) [PINACIDIL ANHYDROUS] | 3630 nM | – | 0.86
CC1(C)C=C(N2CCC2=O)c2cc(C#N)ccc2O1 | 7500 nM | – | 0.91
CC1(C)C=C(N2CCCC2=O)c2cnccc2O1 | 6700 nM | – | 0.67
CC1(C)C=C(N2CCCCC2=O)c2cc(C(F)(F)F)ccc2O1 | 650 nM | – | 0.89

Now from value to molecule, other results behind:

IC50 (Cavia porcellus [1]; Cavia porcellus, Trachea) | IC50 (Cavia porcellus [1]) | SMILES | Intrinsic activity (Cavia porcellus [2])
410 nM | – | CC1(C)Oc2ccc(C(F)(F)F)cc2[C@@H](N2CCCC2=O)[C@@H]1O | 0.92
58 nM | – | CC1(C)Oc2ccc(C(F)(F)F)cc2[C@@H](N2CCCCC2=O)[C@@H]1O | 0.96
730 nM | – | CC1(C)Oc2cc(C(F)(F)F)ccc2[C@@H](N2CCCC2=O)[C@@H]1O | 0.9
> 20000 nM | – | CC1(C)Oc2ccc(C#N)cc2[C@@H](N2CCC2=O)[C@@H]1O | –
2680 nM | – | CCc1ccc2c(c1)[C@@H](N1CCCC1=O)[C@H](O)C(C)(C)O2 | 0.92
270 nM | – | CC1(C)Oc2ccc(C#N)cc2[C@@H](N2CCCCC2=O)[C@@H]1O | 0.82
1100 nM | – | CC1(C)Oc2ccc(C#N)cc2C(N2CCCC2=O)C1O (centres undefined) [CROMAKALIM] | 0.89
2250 nM | – | CCc1ccc2c(c1)OC(C)(C)[C@@H](O)[C@@H]2N1CCCCC1=O | 0.83
> 17000 nM | – | CC1(C)Oc2cc(C#N)ccc2[C@@H](N2CCCCC2=O)[C@@H]1O | 0.56
8600 nM | – | CC1(C)Oc2ccncc2[C@@H](N2CCCC2=O)[C@@H]1O | 0.68
1200 nM | – | Cc1ccc2c(c1)[C@@H](N1CCCCC1=O)[C@H](O)C(C)(C)O2 | 0.92
13500 nM | – | Cc1ccc2c(c1)[C@@H](N1CCCC1=O)[C@H](O)C(C)(C)O2 | 0.62
– | 660 nM | CC1(C)Oc2cc(C(F)(F)F)ccc2[C@@H](N2CCCCC2=O)[C@@H]1O (racemic) | –
660 nM | – | CC1(C)Oc2ccncc2[C@@H](N2CCCCC2=O)[C@@H]1O | 0.84
